Activity calls are given as the source filed them. The calls are words filed in the database; no cut-off is given here.
Key:
[1] = Substrate activity at PYSOCA in human CMEC/D3 cells assessed as transporter-mediated drug uptake measured for 2 mins at 37degC in presence of choline; format: ADME, cell-based
[2] = target: T1, Protein deacetylase HDAC6 (Mus musculus) (UniProt Q9Z2V5); assay: Inhibition of mouse HDAC6 expressed in 293T cells at 100 uM using Ac-KGLGK(Ac)-MCA as substrate measured after 30 mins by fluorescence assay relative to control
T1 sequence (whole entry): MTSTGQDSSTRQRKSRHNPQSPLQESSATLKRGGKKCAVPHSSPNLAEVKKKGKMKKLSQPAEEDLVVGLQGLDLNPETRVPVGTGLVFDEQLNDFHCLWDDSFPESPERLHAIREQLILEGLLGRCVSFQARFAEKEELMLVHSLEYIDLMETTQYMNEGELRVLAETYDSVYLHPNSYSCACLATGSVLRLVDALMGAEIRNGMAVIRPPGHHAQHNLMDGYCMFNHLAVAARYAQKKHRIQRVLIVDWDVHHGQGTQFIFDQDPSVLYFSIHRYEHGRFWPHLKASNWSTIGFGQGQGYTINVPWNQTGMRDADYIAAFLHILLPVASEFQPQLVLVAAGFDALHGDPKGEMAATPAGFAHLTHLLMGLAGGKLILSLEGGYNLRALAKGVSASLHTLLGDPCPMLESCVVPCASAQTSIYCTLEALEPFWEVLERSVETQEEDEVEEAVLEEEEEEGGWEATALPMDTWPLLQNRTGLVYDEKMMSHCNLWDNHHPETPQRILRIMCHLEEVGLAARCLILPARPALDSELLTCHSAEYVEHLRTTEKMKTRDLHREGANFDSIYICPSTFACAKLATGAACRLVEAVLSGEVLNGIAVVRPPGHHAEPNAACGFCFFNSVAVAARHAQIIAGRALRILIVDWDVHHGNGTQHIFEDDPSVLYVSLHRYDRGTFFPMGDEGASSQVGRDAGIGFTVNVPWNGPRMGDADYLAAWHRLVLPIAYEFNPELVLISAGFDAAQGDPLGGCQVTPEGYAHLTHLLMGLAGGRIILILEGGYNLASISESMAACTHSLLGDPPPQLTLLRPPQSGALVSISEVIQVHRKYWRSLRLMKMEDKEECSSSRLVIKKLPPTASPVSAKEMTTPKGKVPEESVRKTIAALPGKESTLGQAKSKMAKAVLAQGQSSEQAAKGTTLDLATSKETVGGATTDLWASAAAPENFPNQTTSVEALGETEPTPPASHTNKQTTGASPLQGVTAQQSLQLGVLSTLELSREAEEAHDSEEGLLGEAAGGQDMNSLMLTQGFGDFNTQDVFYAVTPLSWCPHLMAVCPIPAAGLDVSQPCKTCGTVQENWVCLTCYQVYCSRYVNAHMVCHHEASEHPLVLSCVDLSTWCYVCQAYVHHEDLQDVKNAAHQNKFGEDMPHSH

[3] = Substrate activity at PYSOCA in human CMEC/D3 cells assessed as transporter-mediated drug uptake measured for 2 mins at 37degC in presence of varenicline; format: ADME, cell-based
[4] = target: Histone deacetylase 1 (Homo sapiens, UniProt Q13547); assay: Inhibition of recombinant human C-terminal FLAG/His-tagged HDAC1 expressed in baculovirus infected Sf9 insect cells using HDAC substrate 3 measured after 30 mins by fluorescence assay
Sequence of Histone deacetylase 1 (Q13547 whole entry): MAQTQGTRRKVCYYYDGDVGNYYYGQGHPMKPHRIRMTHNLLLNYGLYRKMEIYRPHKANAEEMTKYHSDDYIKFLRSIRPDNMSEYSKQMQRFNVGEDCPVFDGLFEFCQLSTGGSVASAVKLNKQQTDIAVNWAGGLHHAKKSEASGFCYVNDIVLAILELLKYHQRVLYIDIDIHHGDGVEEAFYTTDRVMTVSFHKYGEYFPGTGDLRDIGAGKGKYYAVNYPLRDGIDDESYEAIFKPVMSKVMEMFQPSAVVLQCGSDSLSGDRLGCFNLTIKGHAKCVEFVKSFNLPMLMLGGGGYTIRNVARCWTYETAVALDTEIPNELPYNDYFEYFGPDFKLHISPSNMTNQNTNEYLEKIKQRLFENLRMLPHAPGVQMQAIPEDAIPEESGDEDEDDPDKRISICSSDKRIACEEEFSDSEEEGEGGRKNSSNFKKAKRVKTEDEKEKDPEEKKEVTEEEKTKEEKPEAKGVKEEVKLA

[5] = Substrate activity at PYSOCA in human CMEC/D3 cells assessed as transporter-mediated drug uptake measured for 2 mins at 37degC in presence of TEA; format: ADME, cell-based
[6] = target: Histone deacetylase 4 (Homo sapiens) (UniProt P56524); assay: Inhibition of N-terminal GST tagged/C-terminal His tagged human recombinant HDAC4 (627 to 1084 residues) expressed in baculovirus infected insect cells at 30 uM using HDAC class 2a substrate measured after 30 mins by fluorescence assay relative to control
Sequence of Histone deacetylase 4 (Homo sapiens) (P56524 whole entry, the tested form may be a part): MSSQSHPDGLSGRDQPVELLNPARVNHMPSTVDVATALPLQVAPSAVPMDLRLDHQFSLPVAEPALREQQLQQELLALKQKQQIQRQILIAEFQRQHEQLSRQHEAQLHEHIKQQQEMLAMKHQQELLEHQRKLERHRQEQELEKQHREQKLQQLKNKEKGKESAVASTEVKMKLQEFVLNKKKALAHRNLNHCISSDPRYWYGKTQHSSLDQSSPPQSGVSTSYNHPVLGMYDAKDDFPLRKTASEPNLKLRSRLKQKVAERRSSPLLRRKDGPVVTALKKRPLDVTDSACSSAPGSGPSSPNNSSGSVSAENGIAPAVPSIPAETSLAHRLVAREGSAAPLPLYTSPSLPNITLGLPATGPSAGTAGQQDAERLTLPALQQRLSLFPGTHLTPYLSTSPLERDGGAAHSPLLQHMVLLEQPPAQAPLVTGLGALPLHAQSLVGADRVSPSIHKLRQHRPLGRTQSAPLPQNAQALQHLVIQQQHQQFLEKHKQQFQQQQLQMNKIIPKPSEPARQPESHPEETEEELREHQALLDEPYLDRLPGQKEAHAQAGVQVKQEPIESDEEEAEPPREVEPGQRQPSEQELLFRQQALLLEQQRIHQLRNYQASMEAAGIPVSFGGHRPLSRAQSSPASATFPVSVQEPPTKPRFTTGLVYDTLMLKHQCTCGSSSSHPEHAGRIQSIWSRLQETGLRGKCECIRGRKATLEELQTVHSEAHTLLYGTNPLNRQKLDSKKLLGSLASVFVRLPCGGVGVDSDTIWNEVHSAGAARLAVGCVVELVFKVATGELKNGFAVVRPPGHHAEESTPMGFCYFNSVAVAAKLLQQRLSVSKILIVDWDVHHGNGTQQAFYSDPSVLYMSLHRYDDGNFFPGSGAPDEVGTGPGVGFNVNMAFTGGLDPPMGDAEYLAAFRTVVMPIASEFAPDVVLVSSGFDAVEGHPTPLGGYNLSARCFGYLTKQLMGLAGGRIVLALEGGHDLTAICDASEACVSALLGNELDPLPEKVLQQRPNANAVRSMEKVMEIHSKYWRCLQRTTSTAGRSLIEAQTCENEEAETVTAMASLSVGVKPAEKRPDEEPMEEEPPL

[7] = Substrate activity at PYSOCA in human CMEC/D3 cells assessed as transporter-mediated drug uptake measured for 2 mins at 37degC in presence of metabolic inhibitor NaN3; format: ADME, cell-based
In short: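 To deplete cellular ATP, hCMEC/D3 cells were pretreated with 0.1% NaN3 for 20 min. Uptake was then measured at 37 °C for 2 min. Mean ± S.E., n = 4.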

[8] = Substrate activity at PYSOCA in human CMEC/D3 cells assessed as transporter-mediated drug uptake measured for 2 mins at 37degC in presence of pyrilamine; format: ADME, cell-based
[9] = Substrate activity at PYSOCA in human CMEC/D3 cells assessed as transporter-mediated drug uptake measured for 1 min at 37degC in presence of NH4Cl under intracellular acidification condition; format: ADME, cell-based
In short: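 hCMEC/D3 cells were pretreated in transport buffer with or without 30 mM NH4Cl. Uptake was then measured at 37 °C for 1 min with or without 30 mM NH4Cl (Control, Pre and Acute conditions). Mean ± S.E., n = 4.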

[10] = Substrate activity at PYSOCA in human CMEC/D3 cells assessed as transporter-mediated drug uptake clearance assessed per mg protein at 37degC; format: ADME, cell-based
In short: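 Uptake by hCMEC/D3 cells followed over time at 37 °C or 4 °C. Clearance was calculated from the initial linear slope, expressed per mg protein. Mean ± S.E., n = 4.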

[11] = target: Histone deacetylase 2 (Homo sapiens, UniProt Q92769); assay: Inhibition of recombinant human C-terminal FLAG-tagged HDAC2 expressed in baculovirus infected Sf9 insect cells using HDAC substrate 3 measured after 30 mins by fluorescence assay
Sequence of Histone deacetylase 2 (Q92769 whole entry): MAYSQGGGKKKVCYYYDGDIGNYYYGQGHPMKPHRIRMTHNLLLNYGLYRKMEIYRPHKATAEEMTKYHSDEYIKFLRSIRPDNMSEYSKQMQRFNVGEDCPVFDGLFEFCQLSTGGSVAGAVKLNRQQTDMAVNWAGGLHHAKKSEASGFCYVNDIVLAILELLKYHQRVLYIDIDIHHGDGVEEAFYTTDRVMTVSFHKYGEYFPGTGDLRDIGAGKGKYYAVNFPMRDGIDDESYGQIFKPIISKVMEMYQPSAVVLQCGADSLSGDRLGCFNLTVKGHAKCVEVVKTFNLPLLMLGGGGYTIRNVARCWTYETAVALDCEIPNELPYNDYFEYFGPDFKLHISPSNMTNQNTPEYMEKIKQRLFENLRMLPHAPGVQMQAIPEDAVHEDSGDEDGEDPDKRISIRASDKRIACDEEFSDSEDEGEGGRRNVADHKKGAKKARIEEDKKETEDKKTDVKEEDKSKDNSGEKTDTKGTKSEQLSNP

[12] = Blood brain barrier permeability in Wistar rat brain at 20 uM by LC-MS/MS analysis; format: ADME, tissue-based
In short: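 Right cerebral hemisphere of rat perfused with buffer containing test agent (20 µM) at 4.9 mL/min for 1 min.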

[13] = target: Histone deacetylase (Homo sapiens) (UniProt Q13547+O15379+Q9UBN7+Q92769+Q9UQL6+Q8WUI4+Q9BY41+Q96DB2+P56524+Q9UKV0+Q969S8); details: at 10 µM
[14] = target: T2, Histone deacetylase 11 (Homo sapiens) (UniProt Q96DB2); assay: Inhibition of recombinant human full length HDAC11 expressed in baculovirus infected insect cells at 30 uM using HDAC class 2a substrate measured after 30 mins by fluorescence assay relative to control
T2 sequence (whole entry): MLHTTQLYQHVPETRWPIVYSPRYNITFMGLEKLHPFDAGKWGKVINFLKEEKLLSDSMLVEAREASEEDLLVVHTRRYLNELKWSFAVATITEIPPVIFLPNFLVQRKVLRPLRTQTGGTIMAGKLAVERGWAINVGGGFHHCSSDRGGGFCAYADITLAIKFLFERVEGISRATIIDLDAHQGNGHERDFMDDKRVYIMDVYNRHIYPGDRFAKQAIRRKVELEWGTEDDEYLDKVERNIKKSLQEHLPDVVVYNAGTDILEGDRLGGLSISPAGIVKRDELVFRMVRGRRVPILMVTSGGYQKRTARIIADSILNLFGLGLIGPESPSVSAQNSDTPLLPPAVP

COc1ccc(CN(CCN(C)C)c2ccc(C(=O)Nc3ccccc3N)cn2)cc1
Activity [1]: Active | inhibition [2]: 11% | Activity [3]: Not Active | IC50 [4]: 1.5 µM | Activity [5]: Active | inhibition [6]: < 10% | Activity [7]: Not Active | Activity [8]: Not Active | Activity [9]: Active | CL [10]: 107 µL/min | IC50 [11]: 5.5 µM | pBBB [12]: 42.4 microL/min/g | inhibition [13]: Active | inhibition [14]: < 10%
